The species named for assay [1] is Rattus norvegicus. As to the kind of experiment: Agonistic activity was evaluated in Estrus Rat Uterus Assay. In kind it is functional. The method in brief: (§1)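 Uteri from female Wistar rats (180–200 g) given diethylstilbestrol 100 µg/kg sc 16 h before use. Distal horns held in de Jalon solution at 28 °C under 0.5 g resting tension, with isotonic contractions recorded. BK was dosed every 4 min and left in the bath 45 s. Agonist activity by Schild 4-point method, expressed as percent of BK activity.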

A short description of assay [2]: Inhibitory activity against low affinity binding site of Bradykinin receptor in guinea pig ileum. Type of assay: tissue-based. To be noted: Cavia porcellus. The method, boiled down: (§2)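 Fresh rat myometrial or guinea pig ileum membranes (0.3–0.5 mg protein) incubated 30 min at 4 °C with 0.05 nM [3H]BK and increasing peptide concentrations. Buffer: 25 mM TES pH 6.8, 1 µM captopril, 1 mM DTE, bacitracin, BSA. Samples filtered on PEI-treated GF/C and counted. High- and low-affinity IC50s from Tobler–Engel analysis; duplicates.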

The species named for assay [3] is Cavia porcellus. As to the kind of experiment: Antagonistic activity was evaluated in Guinea pig ileum assay. The arrangement: scale not given: the % may be the effect or the level left. In kind it is functional. The method, boiled down: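 Guinea pig terminal ileum in Tyrode at 37 °C under 0.5 g tension, isotonic recording. Analog added 5 min before a cumulative BK dose–response curve (maximum at 0.3 µM BK). pA2 is the negative log of the antagonist concentration that reduces the effect of a double BK dose to that of a single dose. Means of 3–7 determinations.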

The species entered for assay [4] is Cavia porcellus. The assay is described as follows: Antagonistic activity was evaluated in Guinea pig lung strip assay. The arrangement: scale not given: the % may be the effect or the level left. In kind it is functional. The method in brief: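 Lower-lobe lung strips (2–3 mm) from guinea pigs (400–600 g) in Krebs–Henseleit at 37 °C under 1 g load, with isometric tension recorded. After 1 h equilibration, peptide was given 5 min before an ED50 dose of BK. Cumulative BK curves covered 0.01–10 µM. pA2 by the van Rossum method.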

A short description of assay [5]: Inhibitory activity against low affinity binding site of Bradykinin receptor in rat uterus membrane was reported. In kind it is cell membranes. The method, boiled down:
as §2

A short description of assay [6]: Inhibitory activity against high affinity binding site of Bradykinin receptor in rat uterus membrane was reported. Type of assay: cell membranes. The method, boiled down:
as §2

Assay [7] is described as follows: Selectivity for rat uterus is expressed as the ratio RUT/GPI. Type of assay: functional. The method, boiled down:
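Ratio of agonist activity (percent of BK) in estrus rat uterus to that in guinea pig ileum, both from isotonic contraction assays using the Schild 4-point method.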

Assay [8] is filed under the species Cavia porcellus. As to the kind of experiment: Agonistic activity against selectivity for smooth muscle contraction in guinea pig ileum. Type of assay: functional, Muscle tissue. The method in brief:
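Isolated terminal ileum (1.5 cm) from guinea pigs fasted 16 h, in Tyrode at 37 °C. Isotonic contractions recorded under 0.5 g resting tension. Agonist activity measured by Schild 4-point method against BK doses of 1 and 2 nM, expressed as percent of BK activity.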

Assay [9] is filed under the species Rattus norvegicus. The assay is described as follows: Agonistic activity against selectivity for smooth muscle contraction in rat uterus. Type of assay: functional, Muscle tissue. The method in brief: as §1
Assay [10] can be described thus: Inhibitory activity against high affinity binding site of Bradykinin receptor in guinea pig ileum was reported. In kind it is tissue-based. To be noted: Cavia porcellus. The method in brief: as §2

Square brackets hold non-standard residues; d marks the D form. Peptide text beside a SMILES is read from it. Phe(4-guanidino) = N=C(N)Nc1ccc(C[C@H](N)C(=O)O)cc1; 2Thi = N[C@@H](Cc1cccs1)C(=O)O; Aib = CC(C)(N)C(=O)O

By IC50 is commonly meant the point on the concentration scale where inhibition reaches its midpoint.

Consider `CN(C(=O)[C@@H]1CCCN1C(=O)[C@@H](N)CCCN=C(N)N)[C@H](Cc1ccccc1)C(=O)NCC(=O)N[C@@H](Cc1ccccc1)C(=O)N[C@@H](CO)C(=O)N1CCC[C@H]1C(=O)N[C@@H](Cc1ccccc1)C(=O)N[C@@H](CCCN=C(N)N)C(=O)O`, for which the Activity in assay [1] came to 0.02%; in assay [3] it was 0.03%; in [4], 0.03%. Further, the IC50 came to 1.4 µM in assay [2], 0.057 µM in assay [5] and 0.0003 µM in [6].
For `CN(C(=O)[C@H](CO)NC(=O)[C@H](Cc1ccccc1)N(C)C(=O)CNC(=O)[C@@H]1C[C@@H](O)CN1C(=O)[C@@H]1CCCN1C(=O)[C@H](CCCN=C(N)N)NC(=O)[C@H](N)CCCN=C(N)N)[C@H](Cc1ccccc1)C(=O)N(C)[C@@H](Cc1ccccc1)C(=O)N[C@@H](CCCN=C(N)N)C(=O)O`, the Activity in [1] is 15%; in assay [3], 0.005%; in assay [4], 0.5%. Further, the Ratio in assay [7] was determined as 3000.
In the case of `NC(N)=NCCC[C@@H](N)C(=O)N[C@@H](CCCN=C(N)N)C(=O)N1CCC[C@H]1C(=O)N1C[C@H](O)C[C@H]1C(=O)NCC(=O)N[C@@H](Cc1cccs1)C(=O)N[C@@H](CO)C(=O)N1CCC[C@H]1C(=O)N[C@@H](Cc1cccs1)C(=O)N[C@@H](CCCN=C(N)N)C(=O)O`, the Activity is recorded as 7% in [8] and 237% in assay [9]. For the same molecule, the Ratio in assay [7] is reported as 30.
For `CC(C)(NC(=O)[C@@H](Cc1c[nH]c2ccccc12)NC(=O)[C@H](Cc1ccccc1)NC(=O)CNC(=O)[C@@H]1CCCN1C(=O)[C@@H]1CCCN1C(=O)[C@@H](N)CCCN=C(N)N)C(=O)N[C@@H](Cc1ccccc1)C(=O)N[C@@H](CCCN=C(N)N)C(=O)O`, the Activity in assay [8] turned out to be 226%; in [9] it was 100%. Besides, the Ratio in [7] was 0.442.
As for `CC(C)(NC(=O)[C@@H](Cc1ccccc1)NC(=O)[C@H](Cc1ccccc1)NC(=O)CNC(=O)[C@@H]1CCCN1C(=O)[C@@H]1CCCN1C(=O)[C@@H](N)CCCN=C(N)N)C(=O)N[C@@H](Cc1ccccc1)C(=O)N[C@@H](CCCN=C(N)N)C(=O)O`, the Activity in [8] turned out to be 426%; in assay [9], 124%. In assay [7], the Ratio stood at 0.291.
For the molecule `NC(N)=NCCC[C@H](NC(=O)[C@H](Cc1ccccc1)NC(=O)[C@@H](Cc1ccccc1)NC(=O)CNC(=O)[C@H](Cc1ccccc1)NC(=O)CNC(=O)[C@@H]1CCCN1C(=O)[C@@H]1CCCN1C(=O)[C@@H](N)CCCN=C(N)N)C(=O)O`, the Activity in assay [8] came to 0.3%; in assay [9] it was 31%. The Ratio in assay [7] was found to be 100.
As to `CN(C(=O)[C@H](CO)NC(=O)[C@H](Cc1cccs1)NC(=O)CNC(=O)[C@@H]1C[C@@H](O)CN1C(=O)[C@@H]1CCCN1C(=O)[C@H](CCCN=C(N)N)NC(=O)[C@H](N)CCCN=C(N)N)[C@H](Cc1ccccc1)C(=O)N[C@@H](Cc1ccccc1)C(=O)N[C@@H](CCCN=C(N)N)C(=O)O`, the figures for the Activity in assay [1], in [3] and in assay [4] were 86%, 0.006% and 0.04%, respectively. In assay [7], the Ratio is 10000.
`CC[C@@H](C)[C@@H](N)C(=O)N[C@@H](CO)C(=O)N[C@@H](CCCN=C(N)N)C(=O)N1CCC[C@H]1C(=O)N1CCC[C@H]1C(=O)NCC(=O)N[C@@H](Cc1ccccc1)C(=O)N[C@@H](CO)C(=O)N1CCC[C@H]1C(=O)N[C@@H](Cc1ccccc1)C(=O)N[C@@H](CCCN=C(N)N)C(=O)O`: the Activity in assay [8] is recorded as 11%; in assay [9], 271%. The Ratio in [7] is 25.
For the molecule `CN(C(=O)[C@H](CO)NC(=O)[C@H](Cc1ccccc1)NC(=O)CNC(=O)[C@@H]1CCCN1C(=O)[C@@H]1CCCN1C(=O)[C@H](CCCN=C(N)N)NC(=O)[C@H](N)CCCN=C(N)N)[C@@H](Cc1ccccc1)C(=O)N[C@@H](Cc1ccccc1)C(=O)N[C@@H](CCCN=C(N)N)C(=O)O` [listing 1 of 2 here], the IC50 worked out at 0.001 µM in [2] and 0.033 µM in assay [5].
Consider `CN(C(=O)[C@H](CO)NC(=O)[C@H](Cc1ccccc1)NC(=O)CNC(=O)[C@@H]1CCCN1C(=O)[C@@H]1CCCN1C(=O)[C@H](CCCN=C(N)N)NC(=O)[C@H](N)CCCN=C(N)N)[C@@H](Cc1ccccc1)C(=O)N[C@@H](Cc1ccccc1)C(=O)N[C@@H](CCCN=C(N)N)C(=O)O` [listing 2 of 2 here], for which the figures for the Activity in assay [1], in [3] and in assay [4] were 0.5%, 0.07% and 0.08%, respectively.
Regarding `CN(C(=O)[C@@H](N)CCCN=C(N)N)[C@H](Cc1ccccc1)C(=O)N1CCC[C@H]1C(=O)NCC(=O)N[C@@H](Cc1ccccc1)C(=O)N[C@@H](CO)C(=O)N1CCC[C@H]1C(=O)N[C@@H](Cc1ccccc1)C(=O)N[C@@H](CCCN=C(N)N)C(=O)O`, the Activity worked out at 0.15% in assay [1], 0.15% in assay [3] and 0.05% in assay [4]. The results for the half-inhibitory concentration (IC50) in assay [2], in assay [5] and in assay [10] were 3.78 µM, 0.1 µM and 0.057 µM, respectively.
For the molecule `CN(C(=O)[C@H](CO)NC(=O)[C@H](Cc1ccccc1)NC(=O)CNC(=O)[C@@H]1C[C@@H](O)CN1C(=O)[C@@H]1CCCN1C(=O)[C@H](CCCN=C(N)N)NC(=O)[C@H](N)CCCN=C(N)N)[C@H](Cc1ccccc1)C(=O)N(C)[C@@H](Cc1ccccc1)C(=O)N[C@@H](CCCN=C(N)N)C(=O)O` [listing 1 of 2 here], the figures for the IC50 in [2], in [5] and in assay [6] were 0.033 µM, 0.018 µM and 0.00033 µM, respectively.
Take `CN(C(=O)[C@H](CO)NC(=O)[C@H](Cc1ccccc1)NC(=O)CNC(=O)[C@@H]1C[C@@H](O)CN1C(=O)[C@@H]1CCCN1C(=O)[C@H](CCCN=C(N)N)NC(=O)[C@H](N)CCCN=C(N)N)[C@H](Cc1ccccc1)C(=O)N(C)[C@@H](Cc1ccccc1)C(=O)N[C@@H](CCCN=C(N)N)C(=O)O` [listing 2 of 2 here]: the values for the Activity in assay [1], in assay [3] and in assay [4] were 40%, 0.01% and 0.45%, respectively. Also, in assay [7], the Ratio amounted to 4000.
Consider `CN(C(=O)[C@H](CO)NC(=O)[C@H](Cc1ccccc1)NC(=O)CNC(=O)[C@@H]1CCCN1C(=O)[C@@H]1CCCN1C(=O)[C@@H](N)CCCN=C(N)N)[C@@H](Cc1ccccc1)C(=O)N[C@@H](Cc1ccccc1)C(=O)N[C@@H](CCCN=C(N)N)C(=O)O`, for which the Activity was found to be 0.2% in [1], 0.03% in [3] and 0.1% in assay [4]. The IC50 came out at 0.7 µM in [2] and 0.5 µM in assay [5].
With `NC(N)=NCCC[C@H](NC(=O)[C@H](Cc1cccs1)NC(=O)[C@@H]1CCCN1C(=O)[C@H](CO)NC(=O)[C@H](Cc1ccccc1)NC(=O)CNC(=O)[C@@H]1CCCN1C(=O)[C@@H]1CCCN1C(=O)[C@@H](N)CCCN=C(N)N)C(=O)O` (H-RPPGFSP[2Thi]R-OH), the Activity turned out to be 40% in [8] and 500% in assay [9]. Also, the Ratio in [7] came to 13.
On to `CC(C)(NC(=O)[C@H](CO)NC(=O)[C@H](Cc1ccccc1)NC(=O)CNC(=O)[C@@H]1CCCN1C(=O)[C@@H]1CCCN1C(=O)[C@@H](N)CCCN=C(N)N)C(=O)N[C@@H](Cc1ccccc1)C(=O)N[C@@H](CCCN=C(N)N)C(=O)O` (H-RPPGFS[Aib]FR-OH), for which the Activity worked out at 418% in [8] and 55% in assay [9]. Also, in [7], the Ratio stood at 0.13.
Regarding `NC(N)=NCCC[C@H](NC(=O)[C@H](Cc1cccs1)NC(=O)[C@@H]1CCCN1C(=O)[C@H](CO)NC(=O)[C@H](Cc1cccs1)NC(=O)CNC(=O)[C@@H]1CCCN1C(=O)[C@@H]1CCCN1C(=O)[C@@H](N)CCCN=C(N)N)C(=O)O` (H-RPPG[2Thi]SP[2Thi]R-OH), the Activity in assay [8] was determined as 200%; in [9], 1000%. The Ratio in [7] came to 5.
`N=C(N)Nc1ccc(C[C@H](NC(=O)[C@H](Cc2ccccc2)NC(=O)[C@@H]2CCCN2C(=O)[C@H](CO)NC(=O)[C@H](Cc2ccccc2)NC(=O)CNC(=O)[C@@H]2CCCN2C(=O)[C@@H]2CCCN2C(=O)[C@@H](N)Cc2ccc(NC(=N)N)cc2)C(=O)O)cc1` (H-[Phe(4-guanidino)]PPGFSPF[Phe(4-guanidino)]-OH): the Activity in assay [8] is 2%; in assay [9] it was 0.001%. For the same molecule, the Ratio in [7] was 0.001.
For `CC(C)(NC(=O)[C@@H](Cc1ccc(Cl)cc1)NC(=O)C(Cc1ccccc1)NC(=O)CNC(=O)[C@@H]1CCCN1C(=O)[C@@H]1CCCN1C(=O)[C@@H](N)CCCN=C(N)N)C(=O)NC(Cc1ccccc1)C(=O)N[C@@H](CCCN=C(N)N)C(=O)O` (stereo in doubt), the Activity in [8] was determined as 321%; in assay [9], 97%. Moreover, in assay [7], the Ratio worked out at 0.3.
Regarding H-RPPGFSPFK-OH, the values for the Activity in assay [8] and in assay [9] were 20% and 0.2%, respectively. For the same molecule, in assay [7], the Ratio worked out at 0.01.

The values are drawn from ChEMBL document CHEMBL1129495, “Highly selective bradykinin agonists and antagonists with replacement of proline residues by N-methyl-D- and L-phenylalanine” (J Med Chem, 1996).
